The record followed here is ChEMBL document CHEMBL1127862, “Nonpeptide angiotensin II receptor antagonists. Synthesis, in vitro activity, and molecular modeling studies of N-[(heterobiaryl)methyl] imidazoles” (J Med Chem, 1994).

The target of test [1] is Angiotensin II receptor (Oryctolagus cuniculus). Nature of the test: Tested for the antagonism of AII-induced contraction in rabbit endothelium-denuded aorta strips.
The target in test [2] is T1, Angiotensin II receptor (Rattus norvegicus, UniProt P29089+P25095+P35351).
T1 sequence (P29089 whole entry): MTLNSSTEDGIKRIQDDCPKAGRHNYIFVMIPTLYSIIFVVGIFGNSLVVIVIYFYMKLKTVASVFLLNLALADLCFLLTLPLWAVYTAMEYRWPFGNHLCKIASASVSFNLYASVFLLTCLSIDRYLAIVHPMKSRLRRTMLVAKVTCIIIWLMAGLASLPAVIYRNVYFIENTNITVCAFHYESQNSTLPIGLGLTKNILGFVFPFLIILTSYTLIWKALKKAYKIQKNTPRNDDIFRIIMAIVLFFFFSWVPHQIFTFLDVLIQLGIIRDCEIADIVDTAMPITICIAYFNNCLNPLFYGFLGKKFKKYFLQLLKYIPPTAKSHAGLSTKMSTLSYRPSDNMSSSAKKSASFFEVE
T1 sequence (P25095 whole entry): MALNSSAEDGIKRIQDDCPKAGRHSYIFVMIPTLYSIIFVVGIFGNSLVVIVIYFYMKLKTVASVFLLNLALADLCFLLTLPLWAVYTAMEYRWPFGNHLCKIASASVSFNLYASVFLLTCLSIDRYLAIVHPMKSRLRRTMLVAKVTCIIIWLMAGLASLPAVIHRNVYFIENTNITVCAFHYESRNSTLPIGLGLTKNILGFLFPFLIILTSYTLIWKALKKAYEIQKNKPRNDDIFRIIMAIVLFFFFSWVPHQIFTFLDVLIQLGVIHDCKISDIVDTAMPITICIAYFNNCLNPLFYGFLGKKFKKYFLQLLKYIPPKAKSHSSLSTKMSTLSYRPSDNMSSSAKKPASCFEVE
T1 sequence (P35351 whole entry): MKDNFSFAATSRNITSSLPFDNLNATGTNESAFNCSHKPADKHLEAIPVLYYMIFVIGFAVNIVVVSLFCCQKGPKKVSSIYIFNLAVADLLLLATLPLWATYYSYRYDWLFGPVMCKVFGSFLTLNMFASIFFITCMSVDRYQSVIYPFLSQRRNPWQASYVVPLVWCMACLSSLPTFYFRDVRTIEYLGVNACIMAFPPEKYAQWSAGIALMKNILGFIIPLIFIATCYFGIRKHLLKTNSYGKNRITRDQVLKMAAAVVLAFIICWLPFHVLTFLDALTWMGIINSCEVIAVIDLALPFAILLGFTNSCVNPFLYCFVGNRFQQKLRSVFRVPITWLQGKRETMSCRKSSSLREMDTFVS
Nature of the test: Tested for the binding affinity using radioligand [125I]-Sar1 Ile8-AII in the rat adrenal capsular membranes (adrenal cortex). It is filed as cell membranes. The essentials:
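Membranes from rat adrenal capsules, homogenized in 50 mM Tris-HCl, washed by repeated 50000g spins at 4 °C, resuspended in pH 7.4 sodium phosphate assay buffer with NaCl, EDTA, PMSF, protease inhibitors, BSA and bacitracin. Nonspecific binding defined with 1 uM unlabeled peptide. Bound label separated by vacuum filtration. Ki fitted from replicate curves.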

SMILES strings stand for the structures.

The compound `CCCCc1nc(CO)c(Cl)n1Cc1ccc(-c2cccnc2C(=O)O)cc1` returned a pA2 in test [1] of under 5. This compound also had a Ki in test [2] of over 10 µM.
For `CCCCc1nc(CO)c(Cl)n1Cc1ccc(-c2ncccc2C(=O)O)cc1` the same measures were under 5 and over 10 µM.
For `CCCCc1nc(Cl)c(CO)n1Cc1ccc(-c2ccoc2C(=O)O)cc1` the same measures were under 5 and over 10 µM.
As for `CCCCc1nc(CO)c(Cl)n1Cc1ccc(-c2ccoc2C(=O)O)cc1`, the pA2 in test [1] is 6. The compound further came in with a Ki in test [2] of over 10 µM.
For `CCCCc1nc(Cl)c(CO)n1Cc1ccc(-c2ccccc2C(=O)O)o1` the same measures were 5.2 and over 10 µM.
For `CCCCc1nc(Cl)c(CO)n1Cc1ccc(-c2ccsc2C(=O)O)cc1`, in that order: under 5 and 14.5 µM.
For `CCCCc1nc(Cl)c(CO)n1Cc1ccc(-c2ncccc2C(=O)O)cc1` the same measures were under 5 and 9.8 µM.
The compound `CCCCc1nc(Cl)c(CO)n1Cc1ccc(-c2cccnc2C(=O)O)cc1` came in with a pA2 in test [1] of 6.1. The Ki in test [2] is 3.3 µM.
For `CCCCc1nc(CO)c(Cl)n1Cc1ccc(-c2nc(C)sc2C(=O)O)cc1`, in that order: “<= 5” and over 10 µM.
For `CCCCc1nc(Cl)c(CO)n1Cc1ccc(-c2nc(C)sc2C(=O)O)cc1` the same measures were under 5 and over 10 µM.
For `CCCCc1nc(Cl)c(CO)n1Cc1ccc(-c2cnccc2C(=O)O)cc1`, in that order: under 5 and 6.7 µM.
Regarding `CCCCc1nc(Cl)c(CO)n1Cc1ccc(-c2ccccc2C(=O)O)s1`, the pA2 in test [1] was under 5. This compound had a Ki in test [2] of over 10 µM.
